RGS4 pot: potentiators or activators of RGS4 | 310,000 tested, 0.92% active | HEK293 M3R/inducible RGS4, carbachol calcium flux Fluo4; active compounds read low | B-score at 10 µM;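 active means B-score of the integrated calcium signal more than 4 SD below the library mean, with starting fluorescence not abnormally high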;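 further: negative B-score means reduced calcium response which marks RGS4 activation or potentiation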
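Detection: kinetic calcium fluorescence imaging with Fluo4-AM dye, 2 µM / Material: HEK293 cells with stable M3R and inducible RGS4 / Schedule: recording 10 s baseline at 1 Hz, 100 s post-agonist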
MrgX1 antagonist: blocks BAM8-22 activation of human MrgX1 receptor | 310,000 tested, 1.3% active | MRGX1-HEK293 calcium flux, Fluo-4, BAM8-22 antagonism; active compounds read low | B-score at 10 µM;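 active means calcium-response B-score plate-corrected more than 3 library SD below zero, starting fluorescence within 5 deviations, no agonist response on first addition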;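 further: peak minus trough fluorescence over baseline after final BAM8-22 challenge near maximal dose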
Target sequence (Q96LB2 whole entry, looked up): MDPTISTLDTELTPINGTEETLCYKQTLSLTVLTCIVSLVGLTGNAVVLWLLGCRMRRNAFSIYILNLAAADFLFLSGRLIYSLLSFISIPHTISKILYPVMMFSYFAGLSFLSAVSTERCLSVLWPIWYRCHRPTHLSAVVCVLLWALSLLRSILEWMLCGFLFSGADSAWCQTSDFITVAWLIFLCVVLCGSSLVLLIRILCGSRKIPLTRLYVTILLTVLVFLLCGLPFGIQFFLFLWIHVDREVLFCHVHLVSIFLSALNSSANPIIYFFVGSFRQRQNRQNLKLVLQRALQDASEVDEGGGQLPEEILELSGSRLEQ
MrgX1 allo act: human MrgX1 positive allosteric modulation, primary screen; Q96LB2; MrgX1-HEK293, Fluo-4 calcium flux, FDSS; active compounds read high; B-score at 10 µM; 310,000 tested, 0.63% active; AID 588675;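 active means plate-corrected calcium response at least 3 library SD above typical, normal starting fluorescence, not activating the receptor alone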;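 further: compound read alongside a low EC10 to EC30 dose of BAM8-22 agonist; peak minus trough fluorescence over baseline measured at the second addition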
MrgX1 ag: agonists of human MrgX1 receptor; Q96LB2; MrgX1-HEK293 cells, Fluo-4 calcium fluorescence, agonist mode; active compounds read high; B-score at 10 µM; 310,000 tested, 0.44% active; AID 588627;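 active means calcium response B-score plate-corrected fluorescence ratio at least 3 library SD, with starting fluorescence B-score inside 5 SD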
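Test system: HEK293 cells stably expressing human MrgX1 receptor; amount: 15,000 cells per well; doses: compound delivered in addition one of three; times: overnight plating before 1 h dye loading; detection: Fluo-4 NW calcium-flux fluorescence, kinetic read; read-out basis: B-scored fluorescence response ratio; controls: positive and negative controls per plate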
RGS4 block: human RGS4 inhibition; P49798; HEK293 M3R/RGS4 inducible, Fluo-4 calcium flux; active compounds read high; triggered by carbachol at its EC20; AID 463165; 310,000 tested, 0.45% active; B-score at 10 µM;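 active means B-score, a plate-corrected calcium signal, over three deviations above library mean, with baseline fluorescence within five deviations of library mean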;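 further: RGS4 expression induced by doxycycline in cells with stable M3 receptor; B-score is computed from the integrated fluorescence ratio over baseline after carbachol; higher B-score means a larger calcium signal and so more RGS4 inhibition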
Target sequence (P49798 whole entry, looked up): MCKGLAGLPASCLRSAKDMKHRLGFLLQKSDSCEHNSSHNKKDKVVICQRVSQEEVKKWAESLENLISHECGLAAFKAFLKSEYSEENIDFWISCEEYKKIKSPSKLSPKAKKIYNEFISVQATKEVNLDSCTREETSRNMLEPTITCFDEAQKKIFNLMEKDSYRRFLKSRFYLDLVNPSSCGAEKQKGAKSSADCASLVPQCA
MrgX1 ag confirm: confirmation of human MrgX1 receptor agonists; shares compounds with MrgX1 ag; MrgX1-HEK293, Fluo-4 calcium fluorescence, FDSS; activation, % at 10 µM; 600 tested, 78% active; AID 602412;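 active means calcium signal rise, corrected for plate position, at least 3 library SD high, with starting brightness within 5 such deviations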
MrgX1 allo conf: human MrgX1 positive allosteric modulation, re-confirmation | 1,200 tested, 13% active | MrgX1-HEK293, Fluo-4 calcium fluorescence, FDSS | shares compounds with MrgX1 allo act | activation (ratio percentage), % at 10 µM;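 active means ratio at least 3 SD above the weak peptide control, stable starting fluorescence, no direct agonism earlier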;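 further: compound followed by low BAM8-22 agonist challenge near EC20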
HEK293 Ca flux: activity in parental HEK293 cells lacking MrgX1; shares compounds with MrgX1 antagonist; Fluo-4 calcium fluorescence, FDSS; fluorescence ratio F(max-min)/F0 at 10 µM; 4,000 tested, 2% active;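 active means duplicate-averaged calcium fluorescence ratio at least three times the standard deviation of buffer wells, a nonspecific response in parental cells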
HEK293 Ca counter: counter-screen for MrgX1 allosteric activators: effect in parental HEK293 cells; fluorescence ratio F(max-min)/F0 at 10 µM; AID 624114; shares compounds with MrgX1 antagonist; parental HEK293 calcium flux, Fluo-4 fluorescence ratio; active compounds read high; 4,000 tested, 0.4% active;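 active means calcium fluorescence ratio, averaged over duplicates, at least 3 SD of the buffer-well ratio, meaning a nonspecific response in receptor-free cells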;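 further: untransfected parental HEK293 lacking MrgX1 used as counterscreen for MrgX1 allosteric activators; fluorescence change taken during the second addition on a kinetic imager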
HEK293 Ca cntr2: activity in parental HEK293 cells lacking MrgX1 receptor; 4,000 tested, 8.7% active; fluorescence ratio F(max-min)/F0 at 10 µM; AID 624115; Fluo-4 calcium fluorescence (FDSS); active compounds read high; shares compounds with MrgX1 antagonist;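 active means calcium fluorescence ratio at least three times the spread of buffer wells, meaning a non-specific response in parental cells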
* marks the source's active call; other numbers are inactive results; i = inactive; . = no result shown. Compounds with a hit are over-represented: about 3.5% of the library has one in this group of screens.

SMILES	RGS4 pot	MrgX1 antagonist	MrgX1 allo act	MrgX1 ag	RGS4 block	MrgX1 ag confirm	HEK293 Ca flux	HEK293 Ca counter	HEK293 Ca cntr2	others
N#CC1=C(N)Oc2cc(N)ccc2C1c1ccccc1Cl (stereo not given)	i	i	i	29*	i	i	i	i	i
COc1ccccc1NS(=O)(=O)c1cc(C(=O)NCCC(C)C)ccc1F	i	i	i	35*	i	313%*	i	i	101*
Cc1nc(Nc2ccc(S(N)(=O)=O)cc2)sc1C(=O)Nc1ccccc1	i	i	i	32*	i	227%*	i	i	i
CC/C(=N/Nc1ccc(Cl)cc1)c1cnnc(SC)n1	i	i	i	i	i	.	.	.	.
Cc1ccc(-n2ncc3c(NCc4ccc5c(c4)OCO5)ncnc32)c(C)c1	i	i	i	32*	i	224%*	i	i	48*
COC(=O)c1ccccc1NC(=O)Cn1cc2c(n1)CCC(C)C2 (stereo not given)	i	i	23*	i	i	.	i	i	i	MrgX1 allo conf=i
COc1ccc2c(c1)CCCN2C(N)=Nc1ccc(Cl)cc1	i	i	i	33*	i	i	i	i	i
O=C(NCCS(=O)(=O)N1CCN(Cc2ccccc2)CC1)c1ccc(F)cc1	i	i	i	i	i	.	.	.	.
CCC1(C)NC(=O)N(CC(=O)Nc2sc3c(c2C(=O)OC)CCCCC3)C1=O (stereo not given)	i	i	i	28*	i	437%*	i	i	128*
CCOc1ccc(Br)cc1S(=O)(=O)Nc1ncn[nH]1	i	i	i	32*	i	i	i	i	i
COc1ccccc1C(=O)NCC(=O)NCC1(N2CCCCC2)CCCCC1	i	i	i	i	i	.	.	.	.
Cc1ccc2c(c1)C=CC(C)(C)S2=O (stereo not given)	i	i	i	i	i	.	.	.	.
O=C(NCCCN1CCCC1=O)c1ccc(S(=O)(=O)Nc2cccc(C(F)(F)F)c2)cc1	i	i	i	i	i	.	.	.	.
CCN1CCN(C(=O)CCc2nnc(CCCCc3ccccc3)o2)[C@@H](C)C1=O	i	i	i	i	i	.	.	.	.
CCN(CC(=O)NC(C)C)C(=O)C(CCSC)NC(=O)c1ccccc1OC (stereo not given)	i	i	i	i	i	.	.	.	.
CCOc1ccc(NC(C(=O)Nc2cccc(C(C)=O)c2)c2ccccc2)cc1 (stereo not given)	i	i	i	i	i	.	.	.	.
Cc1noc(NS(=O)(=O)c2ccc(NC(=O)NC(C)(C(F)(F)F)C(F)(F)F)cc2)c1C	i	i	i	i	i	.	.	.	.
COC(=O)C(C)NC(=O)C12CC3CC(C1)CC(c1ccc(C)cc1)(C3)C2 (stereo not given)	i	i	i	i	i	.	.	.	.
O=C1N/C(=C/c2cccn2-c2ccccc2)C(=O)N1Cc1ccc(F)cc1	i	i	i	i	i	.	.	.	.
Cc1cn2nc(N)c3ccccc3c2n1	.	i	i	i	.	.	.	.	.
CN(C)c1ccc(/C=C/c2nc3ccccc3c(=O)[nH]2)cc1	-7*	i	i	27*	i	i	i	i	55*
O=C(Nc1ccnn1C1CCN(Cc2cc3ccccc3[nH]2)CC1)C1CCOC1 (stereo not given)	i	i	i	29*	i	339%*	i	i	73*
COCCCn1c(N)c(-c2nc3ccccc3n2C)c2nc3ccccc3nc21	i	i	i	60*	i	249%*	i	i	87*
Cc1ccc(C2C(C#N)=C(N)Oc3n[nH]c(-c4cccnc4)c32)o1 (stereo not given)	i	i	i	36*	i	167%*	i	i	i
CS(=O)(=O)N1CC2CCCN2c2ccc(C(F)(F)F)cc21 (stereo not given)	i	i	i	i	i	.	.	.	.
SMILES	RGS4 pot	MrgX1 antagonist	MrgX1 allo act	MrgX1 ag	RGS4 block	MrgX1 ag confirm	HEK293 Ca flux	HEK293 Ca counter	HEK293 Ca cntr2	others
Cc1ccc2[nH]c(C(=O)N3CCCCC3)cc2c1	i	i	17*	i	i	.	i	i	i	MrgX1 allo conf=i
CCN1CCN(C(CNS(=O)(=O)c2ccccc2)c2ccccc2)CC1 (stereo not given)	i	i	i	i	i	.	.	.	.
CS(=O)(=O)N1CC(C(=O)NC2CCCC2)Oc2ccc(Cl)cc21 (stereo not given)	i	i	i	i	i	.	.	.	.
c1ccc(-c2nc3c(ccc4ccccc43)[nH]2)nc1	i	i	6.8*	i	i	.	i	i	i	MrgX1 allo conf=i
NC(=O)N1c2ccccc2CC(=O)c2ccccc21	i	i	i	47*	i	251%*	i	i	52*
O=C(Nc1nnc(-c2ccc3c(c2)CCCC3)o1)c1ccccc1	i	i	i	28*	i	140%*	i	i	51*
COc1ccc(-c2csc(NC(=O)CCN3C(=O)C4CC=CCC4C3=O)n2)cc1OC (stereo not given)	-7.3*	i	i	45*	i	i	i	i	i
Cc1ccc(NC(=O)CCl)cc1S(=O)(=O)N1CCCCCC1	i	i	i	29*	i	169%*	i	i	i
COc1cccc(/C=C/C(=O)c2cccc([N+](=O)[O-])c2)c1OC	i	i	i	i	i	.	.	.	.
C1CCCN(CCCCN2CCCCCC2)CC1	i	i	i	i	i	.	.	.	.
Cc1ccc(CNC(=O)c2ccc(Cl)c(S(N)(=O)=O)c2)n1C	i	i	i	71*	i	283%*	i	i	i
COc1ccc(C2C(C#N)=C(N)Oc3cccc(O)c32)cc1 (stereo not given)	i	i	i	28*	i	i	i	i	i
CC(C)c1ccc(N2C(=O)CC(Sc3ncn[nH]3)C2=O)cc1 (stereo not given)	i	i	i	i	i	.	.	.	.

Screening data: PubChem, Johns Hopkins Ion Channel Center
